dFosB activator: enhances mouse delta FosB homodimer DNA binding. P13346. purified delta FosB, TAMRA-CDK5 oligo fluorescence polarization; percent of positive-control signal above neutral wells. activation, % at 25 µM. hit rate 0.99% among 340,000;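 active means mean activation above about 17%, with every replicate also reaching it, limit read from the data, passing the limit was not always enough; inconclusive means only one of the two conditions met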
PAX8 inh HTS: lowers PAX8-driven luciferase in RMG-I cells. RMG-I TPO-luciferase reporter, SteadyGlo, 24 h. inhibition, % at 12.6 µM. hit rate 1.2% among 360,000;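 active means mean replicate inhibition at least 60% with every replicate also reaching 60%; inconclusive means only one of the two criteria is met; inactive means mean below 60% and not all replicates reaching 60%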;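 further: luciferase light reporting Pax8 driven TPO promoter activity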
CDK5 p35 inh: CDK5/p35 (human) kinase inhibition; Q00535+Q15078; Recombinant CDK5/p35, ADP-Glo luminescence, 60 min; inhibition, % at 10 µM; hit rate 0.01% among 330,000; AID 488839;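 active means highest replicate inhibition of at least 50% and at least 75% of replicates reaching 50%; inconclusive means only one of the two criteria met; inactive means both criteria failed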
Target sequence (Q00535 whole entry, looked up): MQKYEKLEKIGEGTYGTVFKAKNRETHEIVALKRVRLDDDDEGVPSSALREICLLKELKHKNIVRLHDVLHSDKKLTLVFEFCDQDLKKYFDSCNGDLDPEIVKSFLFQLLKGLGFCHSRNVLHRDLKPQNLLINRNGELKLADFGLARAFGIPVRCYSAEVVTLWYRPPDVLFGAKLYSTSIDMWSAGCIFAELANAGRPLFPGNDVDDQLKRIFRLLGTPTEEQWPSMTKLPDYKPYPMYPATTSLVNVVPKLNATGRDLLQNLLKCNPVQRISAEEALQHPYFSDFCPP
Target sequence (Q15078 whole entry, looked up): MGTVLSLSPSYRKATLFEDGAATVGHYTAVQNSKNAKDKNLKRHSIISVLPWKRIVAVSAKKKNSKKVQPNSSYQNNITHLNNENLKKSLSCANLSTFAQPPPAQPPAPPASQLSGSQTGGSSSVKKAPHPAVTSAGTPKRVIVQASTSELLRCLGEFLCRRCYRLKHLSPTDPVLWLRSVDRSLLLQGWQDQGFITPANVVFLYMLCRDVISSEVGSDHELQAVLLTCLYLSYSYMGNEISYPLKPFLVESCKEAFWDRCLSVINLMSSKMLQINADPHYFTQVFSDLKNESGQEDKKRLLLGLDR
Cneo AK release: Cryptococcus neoformans lysis via adenylate kinase release; hit rate 0.2% among 360,000; C. neoformans lysis, adenylate kinase release luminescence, 4 h; normalised: neutral wells 0, clomiphene wells 100; lysis activity, % at 15 µM;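 active means mean lysis activity across replicates of at least 80%, whatever share of replicates individually reach that level; inactive means mean lysis activity below 80%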
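Signal: Adenylate kinase release luminescence | Assay system: Log-phase Cryptococcus neoformans yeast cells | Input: Cells at 5 × 10^6 per mL | Buffer or medium: Fresh YPD growth medium | Compound: Single dose | Schedule: Static 4 h at 37 °C with compound, 1 h detection | Controls: Clomiphene | Read-out: Luminescence rise reflecting yeast cell lysis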
INS-1E GSIS act: primary screen for activators of insulin secretion dependent on glucose, INS-1E cells, GLuc reporter luminescence. AID 743287. activation, % at 16.6 µM. hit rate 0.61% among 370,000. INS-1E GLuc reporter insulin secretion, 2-3 h;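 active means lowest replicate activation of at least 40%, so every replicate reaches that level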
HIV Env fusion: HIV envelope-mediated fusion inhibition; HeLa-JRFL Env/CEM21 cell fusion, luciferase; inhibition, % at 12.3 µM; hit rate 1.1% among 360,000;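 active means mean replicate inhibition score of at least 50 and every replicate individually at or above 50; inconclusive means only one of the two criteria met; inactive means mean below 50 and not all replicates reaching 50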
Numbers stand for hits; . = inactive; ? = inconclusive; / = no result shown; ! = not active in a repeat; [ ] = another dose, or the depositor's remark. An excerpt weighted towards active compounds, which were near 2.9% of everything screened.

SMILES	dFosB activator	PAX8 inh HTS	CDK5 p35 inh	Cneo AK release	INS-1E GSIS act	HIV Env fusion
C[C@H]1CN([C@@H](C)CO)S(=O)(=O)c2ccc(/C=C/c3ccccc3)cc2O[C@@H]1CN(C)C(=O)Nc1cccc(F)c1	/	62	/	.	.	.
N#Cc1ccc(NC(=O)COC(=O)CNC(=O)C2CCCCC2)cc1	.	/	.	.	/	/
CNC[C@H]1OCCCC[C@H](C)Oc2ccc(NC(=O)CCCN(C)C)cc2C(=O)N([C@H](C)CO)C[C@@H]1C	/	.	/	107!	.	.
O=C(CSc1nnc(NC(=O)C2CC2)s1)Nc1ccc(F)cc1	.	.	.	.	/	.
CCCC#Cc1ccc([C@@H]2[C@@H](CO)N3CCCCN(S(=O)(=O)c4ccccc4F)C[C@@H]23)cc1	/	.	/	.	.	/
CCCN1[C@@H]2c3cccc(=O)n3C[C@H]1[C@H](CO)[C@H]2C(=O)N1CCCCC1	/	.	/	.	.	/
CC1CCCN(C(=O)c2ccc(S(=O)(=O)N3CCC(c4nc5ccccc5s4)CC3)cc2)C1 (stereo not given)	.	/	.	.	/	68
Cc1ccc(S(=O)(=O)N2CCCCC2)cc1NC(=O)c1nn(C)c(=O)c2ccccc12	.	.	.	/	.	66
COC(=O)CCC[C@H]1CC2(C[C@H](CCCO[Si](C)(C)C(C)(C)C)N1C(=O)OC(C)(C)C)OCCO2	.	.	.	.	.	74.4
CCCNC(=O)N1[C@H](CNC(C)=O)[C@H](c2ccc(-c3ccccc3)cc2)[C@@H]1CO	/	.	/	.	.	/
C/C=C/c1ccc(C2[C@H]3CNC[C@@H]2N3Cc2cc(-c3ccccc3)on2)cc1 (stereo not given in full)	/	.	/	/	72!	/
CN(C)S(=O)(=O)c1cccc(NC(=O)CNc2cccc(S(=O)(=O)N3CCCCC3)c2)c1	/	.	/	.	/	64
CN1c2ccc(Br)cc2[C@H]2[C@H](CCN2C(=O)Cc2cccnc2)[C@H]1CO	/	.	/	.	.	/
CCCCN(C)CC(O)Cn1cc(/C=C/C(=O)c2ccc(C)cc2)c2ccccc21 (stereo not given)	26	.	.	.	.	.
COc1ccc(-c2cc(C(=O)N3CCCCCC3)no2)cc1OC	.	.	.	.	50.8	.
CC(c1nc2ccccc2c(=O)[nH]1)N(C)CCOc1ccc(Cl)cc1 (stereo not given)	.	.	.	.	.	97
CCCN1C[C@@H](C)[C@@H](OC)CN(C)C(=O)c2cc(NC(=O)NC3CCCC3)ccc2OC[C@H]1C	/	.	/	/	.	/
CN(C)CCCN(C(=O)CCS(=O)(=O)c1ccccc1)c1nc2cc3c(cc2s1)OCO3	.	?	.	.	.	.
CC1CCc2nc(N)c(C#N)c(-c3cccnc3)c2C1 (stereo not given)	.	.	.	.	.	.
COC(=O)[C@@H]1Cc2c([nH]c3ccccc23)C(C)(C)N1C(=O)CCl	.	112	.	.	.	.
CCOC(=O)c1c(NC(=O)CSc2nnc(CNc3ccc(OC)cc3)n2C)sc(C)c1C	.	.	.	/	/	27
Nc1ccc(C(=O)OCC(=O)N2c3ccccc3Sc3ccccc32)cc1[N+](=O)[O-]	.	.	.	.	.	/
CCOc1ccc2c(c1)C(C)=CC(C)(C)N2S(=O)(=O)c1ccc(NC(C)=O)cc1	.	88	.	.	.	.
COCc1cc(C)nc2sc(C(=O)NN)c(-n3cccc3)c12	.	61	.	/	.	.
C[C@@H]1CN([C@@H](C)CO)S(=O)(=O)c2ccc(C#CC3CC3)cc2O[C@@H]1CN(C)C(=O)c1ccncc1	/	/	/	.	.	.
SMILES	dFosB activator	PAX8 inh HTS	CDK5 p35 inh	Cneo AK release	INS-1E GSIS act	HIV Env fusion
CCc1ccc(C(=O)CN2C(=O)NC(C)(c3ccc(C)cc3)C2=O)cc1 (stereo not given)	.	.	.	.	.	69
CCNC(=O)C[C@H]1CC[C@H](NC(=O)NC2CCCCC2)[C@H](CO)O1	/	.	/	.	.	.
CCSc1nc2ccccc2n1CC(N)=O	.	/	.	.	.	.
CC1=C(/C=C/C(C)=C/C=C/C(C)=C/C(=O)Nc2ccc(O)cc2)C(C)(C)CCC1	.	.	.	.	153	.
Nc1nc(N)c(N=O)c(Nc2cccc(Cl)c2)n1	/	.	/	/	41	.
Cc1ccc(S(=O)(=O)N2CCOCC2)cc1C(=O)Nc1nc(-c2ccccn2)cs1	.	.	.	/	/	.
Cc1ccc(S(=O)(=O)N2CCN(C(=O)COC(=O)COc3ccc(Cl)cc3)CC2)c(C)c1	208	.	.	.	/	/
CCOC(=O)N1CCN(S(=O)(=O)N2CCCC(C(=O)NCc3cc(OC)ccc3OC)C2)CC1 (stereo not given)	/	.	/	.	99	.
C[C@@H]1CN([C@@H](C)CO)C(=O)Cc2cc(NS(=O)(=O)c3cccs3)ccc2O[C@@H]1CN(C)C(=O)Nc1ccc(F)cc1	/	.	/	.	.	.
COc1ccccc1CNC(=O)C[C@@H]1C=C[C@@H](NC(=O)CN(C)C)[C@H](CO)O1	/	/	/	/	.	/
O=C1CSC(c2ccccn2)N1c1ccc(Br)cc1 (stereo not given)	.	.	.	/	43	.
O=c1[nH]c(CSc2nc3ccccc3[nH]2)nc2c1cnn2-c1ccccc1	.	.	.	.	.	/
CN(C)c1ccc2c(c1)[C@@H]1C[C@H](CC(=O)NCC3CC3)O[C@H](CO)[C@@H]1O2	/	.	/	.	.	.
Cc1nc(N2CCN(S(=O)(=O)c3ccccc3C#N)CC2)c2c(-c3cccs3)csc2n1	.	72	.	/	.	.
C[C@@H]1CN([C@H](C)CO)C(=O)Cc2cc(NC(=O)Cc3ccccc3)ccc2O[C@@H]1CN(C)Cc1ccncc1	/	.	/	.	/	/
